# ChEMBL document CHEMBL3414463, “Discovery of potent and selective 8-fluorotriazolopyridine c-Met inhibitors” (J Med Chem, 2015)
# Experiments:
# [1] = Drug level in monkey liver microsomes treated with 5-(8-Fluoro-3-(1-(3-methoxyquinolin-6-yl)ethyl)[1,2,4]-triazolo[4,3-a]pyridin-6-yl)-3-methylisoxazole assessed as compound formation in presence of NADPH by LC-MS/MS method; type: ADME, Macaca mulatta; details: rhesus monkey
# Summary of the method: (§1)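 Compound incubated with NADPH in mouse, rat, dog, monkey or human liver microsomes. Metabolites were identified by accurate mass spectrometry and MS/MS, and selected ion chromatograms were used to build metabolite profiles.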
# Liver microsome [2] = test: Drug level in human liver microsomes treated with 5-(8-Fluoro-3-(1-(3-methoxyquinolin-6-yl)ethyl)[1,2,4]-triazolo[4,3-a]pyridin-6-yl)-3-methylisoxazole assessed as compound formation in presence of NADPH by LC-MS/MS method; type: ADME; summary of the method: as §1
# Mus musculus [3] = test: Inhibition of human recombinant HGF-stimulated c-Met autophosphorylation in Balb/c mouse assessed as relative phospho c-Met level at 10 mg/kg, po administered as single dose and measured 3 hrs before mouse sacrifice by electrochemiluminescence immunoassay; type: functional; design: scale not given: the % may be the effect or the level left
# Summary of the method: (§2)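 Mice received a single 10 mg/kg oral dose. Human recombinant HGF (12 μg) was given IV at 1, 3, 6, 9, 12 or 24 h postdose, and liver was harvested 5 min later. Liver phospho-c-Met was measured by electrochemiluminescent immunoassay. Mean ± SD, n = 3; ANOVA with Bonferroni/Dunn test versus HGF control.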
# Liver microsome [4] = test: Drug metabolism in rat liver microsomes assessed as formation of (S)-2-(6-(1-(8-fluoro-6-(3-methylisoxazol-5-yl)-[1,2,4]triazolo[4,3-a]pyridin-3-yl)ethyl)quinolin-3-yloxy)ethanol in presence of NADPH by LC-MS/MS method; type: ADME; summary of the method: as §1
# Mus musculus [5] = test: Inhibition of human recombinant HGF-stimulated c-Met autophosphorylation in Balb/c mouse assessed as relative phospho c-Met level at 10 mg/kg, po administered as single dose and measured 9 hrs before mouse sacrifice by electrochemiluminescence immunoassay; type: functional; design: scale not given: the % may be the effect or the level left; summary of the method: as §2
# Mus musculus [6] = test: Inhibition of human recombinant HGF-stimulated c-Met autophosphorylation in Balb/c mouse assessed as relative phospho c-Met level at 10 mg/kg, po administered as single dose and measured 24 hrs before mouse sacrifice by electrochemiluminescence immunoassay; type: functional; design: scale not given: the % may be the effect or the level left; summary of the method: as §2
# Liver microsome [7] = test: Drug metabolism in dog liver microsomes assessed as formation of (S)-2-(6-(1-(8-fluoro-6-(3-methylisoxazol-5-yl)-[1,2,4]triazolo[4,3-a]pyridin-3-yl)ethyl)quinolin-3-yloxy)acetic acid in presence of NADPH by LC-MS/MS method; type: ADME, Canis lupus familiaris; summary of the method: as §1
# Mus musculus [8] = test: Inhibition of human recombinant HGF-stimulated c-Met autophosphorylation in Balb/c mouse assessed as relative phospho c-Met level at 10 mg/kg, po administered as single dose and measured 1 hr before mouse sacrifice by electrochemiluminescence immunoassay; type: functional; design: scale not given: the % may be the effect or the level left; summary of the method: as §2
# [9] = Drug metabolism in mouse liver microsomes assessed as formation of (S)-2-(6-(1-(8-fluoro-6-(3-methylisoxazol-5-yl)-[1,2,4]triazolo[4,3-a]pyridin-3-yl)ethyl)quinolin-3-yloxy)acetic acid in presence of NADPH by LC-MS/MS method; type: ADME; summary of the method: as §1
# Liver microsome [10] = test: Drug metabolism in human liver microsomes assessed as formation of (S)-2-(6-(1-(8-fluoro-6-(3-methylisoxazol-5-yl)-[1,2,4]triazolo[4,3-a]pyridin-3-yl)ethyl)quinolin-3-yloxy)acetic acid in presence of NADPH by LC-MS/MS method; type: ADME; summary of the method: as §1
# [11] = Drug metabolism in monkey liver microsomes assessed as formation of (S)-2-(6-(1-(8-fluoro-6-(3-methylisoxazol-5-yl)-[1,2,4]triazolo[4,3-a]pyridin-3-yl)ethyl)quinolin-3-yloxy)ethanol in presence of NADPH by LC-MS/MS method; type: ADME, Macaca mulatta; details: rhesus monkey; summary of the method: as §1
# [12] = Volume of distribution at steady state in Sprague-Dawley rat at 0.25 mg/kg, iv; type: ADME, organism-based; design: dose 0.25 mg/kg, route intravenous; details: in vivo, read-out: Vdss
# Summary of the method: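 Male Sprague-Dawley rats were given a single IV dose of 0.25 mg/kg. The vehicle was DMSO, or for some compounds 20% (w/v) hydroxypropyl β-cyclodextrin in water adjusted to pH 3.5 with MSA. NC marks cases where the terminal disposition rate constant could not be characterized for lack of slope.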
# Liver microsome [13] = test: Unbound clearance rat liver microsomes at 1 uM in presence of NADPH by LC-MS/MS method; type: ADME
# Summary of the method: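 Aliquots were taken at 0, 10, 20, 30 and 40 min, quenched with an equal volume of acetonitrile, centrifuged and analysed by LC/MS/MS.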
# [14] = molecular target: T1, Hepatocyte growth factor receptor (Homo sapiens, UniProt P08581); test: Inhibition of recombinant c-Met kinase domain (unknown origin) incubated for 30 mins using gastrin peptide substrate by HTRF assay
# Mus musculus [15] = test: Inhibition of human recombinant HGF-stimulated c-Met autophosphorylation in Balb/c mouse assessed as relative phospho c-Met level at 10 mg/kg, po administered as single dose and measured 6 hrs before mouse sacrifice by electrochemiluminescence immunoassay; type: functional; design: scale not given: the % may be the effect or the level left; summary of the method: as §2
# Rattus norvegicus [16] = test: AUC (0 to infinity) in Sprague-Dawley rat at 0.25 mg/kg, iv; type: ADME, organism-based, Plasma; design: dose 0.25 mg/kg, route intravenous, time infinity; details: in vivo
# [17] = molecular target: T1, Hepatocyte growth factor receptor; test: Inhibition of HGF-stimulated c-Met autophosphorylation in serum starved human PC3 cells pre-incubated for 1 hr followed by human recombinant HGF stimulation for 10 mins by quantitative electrochemiluminescence immunoassay; type: cell-based, PC-3
# Summary of the method: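 Serum-starved PC-3 cells (plated in high-glucose DMEM/10% FBS, then 16 h in low-glucose DMEM with 0.1% BSA) were treated with a 10-point inhibitor dilution for 1 h at 37 °C. Cells were then stimulated with 200 ng/mL recombinant human HGF for 10 min and lysed. Phospho-c-Met was captured with biotinylated anti-c-Met and 4G10 by electrochemiluminescence. IC50, n ≥ 2.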
# [18] = Drug metabolism in monkey liver microsomes assessed as formation of (S)-2-(6-(1-(8-fluoro-6-(3-methylisoxazol-5-yl)-[1,2,4]triazolo[4,3-a]pyridin-3-yl)ethyl)quinolin-3-yloxy)acetic acid in presence of NADPH by LC-MS/MS method; type: ADME, Macaca mulatta; details: rhesus monkey; summary of the method: as §1
# Mus musculus [19] = test: Inhibition of human recombinant HGF-stimulated c-Met autophosphorylation in Balb/c mouse assessed as relative phospho c-Met level at 10 mg/kg, po administered as single dose and measured 12 hrs before mouse sacrifice by electrochemiluminescence immunoassay; type: functional; design: scale not given: the % may be the effect or the level left; summary of the method: as §2
# [20] = Oral bioavailability in Sprague-Dawley rat at 2 mg/kg; type: ADME, organism-based; details: in vivo
# Summary of the method: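 Male Sprague-Dawley rats given 2.0 mg/kg orally in 2% (w/v) hydroxypropylmethylcellulose, 1% (w/v) Tween 80 in water, pH 2.2 (adjusted with HCl or MSA). Some inhibitors instead used 10% (v/v) dimethylacetamide in the same vehicle.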
# [21] = Drug metabolism in mouse liver microsomes assessed as formation of (S)-2-(6-(1-(8-fluoro-6-(3-methylisoxazol-5-yl)-[1,2,4]triazolo[4,3-a]pyridin-3-yl)ethyl)quinolin-3-yloxy)ethanol in presence of NADPH by LC-MS/MS method; type: ADME; summary of the method: as §1
# Rattus norvegicus [22] = test: Clearance in Sprague-Dawley rat at 0.25 mg/kg, iv; type: ADME, organism-based; design: dose 0.25 mg/kg, route intravenous; details: in vivo
# Liver microsome [23] = test: Drug metabolism in human liver microsomes assessed as formation of (S)-2-(6-(1-(8-fluoro-6-(3-methylisoxazol-5-yl)-[1,2,4]triazolo[4,3-a]pyridin-3-yl)ethyl)quinolin-3-yloxy)ethanol in presence of NADPH by LC-MS/MS method; type: ADME; summary of the method: as §1
# [24] = Half life in Sprague-Dawley rat at 0.25 mg/kg, iv; type: ADME, organism-based; design: dose 0.25 mg/kg, route intravenous; details: in vivo
# Liver microsome [25] = test: Drug metabolism in dog liver microsomes assessed as formation of (S)-2-(6-(1-(8-fluoro-6-(3-methylisoxazol-5-yl)-[1,2,4]triazolo[4,3-a]pyridin-3-yl)ethyl)quinolin-3-yloxy)ethanol in presence of NADPH by LC-MS/MS method; type: ADME, Canis lupus familiaris; summary of the method: as §1
# Liver microsome [26] = test: Drug metabolism in rat liver microsomes assessed as formation of (S)-2-(6-(1-(8-fluoro-6-(3-methylisoxazol-5-yl)-[1,2,4]triazolo[4,3-a]pyridin-3-yl)ethyl)quinolin-3-yloxy)acetic acid in presence of NADPH by LC-MS/MS method; type: ADME; summary of the method: as §1
# T1 sequence (P08581 whole entry, the tested form may be a part): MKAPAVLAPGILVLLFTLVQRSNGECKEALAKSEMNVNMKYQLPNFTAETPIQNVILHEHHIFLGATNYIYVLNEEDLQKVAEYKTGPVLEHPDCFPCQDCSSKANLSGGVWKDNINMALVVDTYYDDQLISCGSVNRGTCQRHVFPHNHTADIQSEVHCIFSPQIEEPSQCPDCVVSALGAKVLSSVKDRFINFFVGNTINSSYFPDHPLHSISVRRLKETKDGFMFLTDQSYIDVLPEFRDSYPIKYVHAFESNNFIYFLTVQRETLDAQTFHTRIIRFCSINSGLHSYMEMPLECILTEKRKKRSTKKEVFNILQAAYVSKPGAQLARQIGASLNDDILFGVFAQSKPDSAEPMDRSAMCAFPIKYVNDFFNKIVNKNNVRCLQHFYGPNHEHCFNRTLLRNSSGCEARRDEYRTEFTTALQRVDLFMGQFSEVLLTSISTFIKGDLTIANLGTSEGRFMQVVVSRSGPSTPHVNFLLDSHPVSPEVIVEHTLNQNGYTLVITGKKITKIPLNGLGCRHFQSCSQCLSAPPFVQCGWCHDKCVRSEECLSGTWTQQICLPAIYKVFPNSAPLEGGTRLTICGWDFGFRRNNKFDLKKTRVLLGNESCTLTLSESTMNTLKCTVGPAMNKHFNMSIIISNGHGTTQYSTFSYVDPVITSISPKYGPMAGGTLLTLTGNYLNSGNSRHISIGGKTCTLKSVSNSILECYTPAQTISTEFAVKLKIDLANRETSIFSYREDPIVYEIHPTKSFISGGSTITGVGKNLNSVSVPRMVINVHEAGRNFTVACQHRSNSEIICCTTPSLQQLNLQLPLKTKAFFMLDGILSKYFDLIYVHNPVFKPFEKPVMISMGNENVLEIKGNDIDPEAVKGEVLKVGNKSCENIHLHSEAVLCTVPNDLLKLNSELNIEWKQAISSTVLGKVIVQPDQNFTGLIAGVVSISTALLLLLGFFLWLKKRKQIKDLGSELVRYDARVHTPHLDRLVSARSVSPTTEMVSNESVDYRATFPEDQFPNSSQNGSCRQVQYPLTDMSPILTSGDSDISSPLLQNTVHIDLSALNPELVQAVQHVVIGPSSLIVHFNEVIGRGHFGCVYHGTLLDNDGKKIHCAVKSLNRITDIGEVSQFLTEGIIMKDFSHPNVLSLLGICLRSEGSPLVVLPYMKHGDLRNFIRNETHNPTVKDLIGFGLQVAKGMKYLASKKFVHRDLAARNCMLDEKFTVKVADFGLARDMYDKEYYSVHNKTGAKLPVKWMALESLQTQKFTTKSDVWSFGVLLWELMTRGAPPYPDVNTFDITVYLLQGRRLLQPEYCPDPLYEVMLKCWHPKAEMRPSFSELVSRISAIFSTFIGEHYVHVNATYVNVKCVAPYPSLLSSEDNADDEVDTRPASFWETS
smiles,measurement,setting,value
COc1cnc2ccc([C@H](CO)c3nnc4c(F)cc(-c5cc(C)no5)cn34)cc2c1,Drug metabolism,[1],metabolite_detected
same,Drug metabolism,Liver microsome [2],metabolite_detected
COCCOc1cnc2ccc([C@H](C)c3nnc4c(F)cc(-c5cc(C)no5)cn34)cc2c1,Activity,Mus musculus [3],99%
same,Drug metabolism,Liver microsome [4],metabolite_detected
same,Activity,Mus musculus [5],64%
same,Activity,Mus musculus [6],27%
same,Drug metabolism,Liver microsome [7],metabolite_detected
same,Activity,Mus musculus [8],96%
same,Drug metabolism,[9],metabolite_detected
same,Drug metabolism,Liver microsome [10],metabolite_detected
same,Drug metabolism,[11],metabolite_detected
same,Vd,[12],4.9 L/kg
same,CL free,Liver microsome [13],25 L/h/kg
same,IC50,[14],1 nM
same,Activity,Mus musculus [15],94%
same,AUC,Rattus norvegicus [16],3.1 µM·h
same,IC50,[17],5 nM
same,Drug metabolism,[18],metabolite_detected
same,Activity,Mus musculus [19],47%
same,bioavailability,[20],46%
same,Drug metabolism,[21],metabolite_detected
same,CL,Rattus norvegicus [22],0.57 L/h/kg
same,Drug metabolism,Liver microsome [23],metabolite_detected
same,half-life,[24],252 min
same,Drug metabolism,Liver microsome [25],metabolite_detected
same,Drug metabolism,Liver microsome [26],metabolite_detected
